Legend:
Mus musculus [1] = experiment: Anti-fighting potency against foot shock induced fighting behavior in mice expressed as % inhibition at 25 mg/kg peroral administration; type: functional; settings: route oral
Mus musculus [2] = experiment: Anti-morphine activity against morphine-induced Straub''s tail reaction in mice expressed as % inhibition at 25 mg/kg peroral administration; type: functional; settings: route oral
Procedure, shortened: (§1)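 Six mice per group received test compounds orally 1 h before morphine (20 mg/kg ip). Straub's tail reaction was scored as the index of morphine's CNS stimulant action.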

Mus musculus [3] = experiment: Anti-morphine activity against the morphine-induced Straub's tail reaction in mice on peroral administration; type: functional; settings: po
Procedure, shortened: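 Mice, six per group, dosed orally with test compound 1 h before morphine (20 mg/kg ip); Straub's tail reaction scored as index of morphine CNS stimulation.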

Mus musculus [4] = experiment: Antifighting potency against the foot shock induced fighting behavior in mice on peroral administration; type: functional; settings: po
Rattus norvegicus [5] = experiment: Evaluated for neuroleptic-like property using anti-methamphetamine test in rats on peroral administration; type: functional; settings: po
Procedure, shortened: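 Groups of six rats were dosed orally, then given methamphetamine 5 mg/kg ip 1 h later. Stereotypy was scored 0–4: sleep/eyes closed 0, motionless/eyes open 1, moving around cage 2, sniffing 3, continuous licking or gnawing 4. ED50 was the dose halving mean score versus controls, with 95% confidence limits.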

Mus musculus [6] = experiment: Evaluated for muscle-relaxant action in mice on peroral administration; type: functional; settings: po
Procedure, shortened: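 Traction test: mice, eight per group, dosed orally; 1 h later forepaws placed on horizontal wire bar 30 cm high; failure to bring hind feet onto wire within 5 s counted as muscle relaxation.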

Mus musculus [7] = experiment: Evaluated for hypothermic activity in mice at 30 mg/kg on peroral administration; type: functional; settings: route oral
Procedure, shortened: (§2)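 Six mice per group were dosed orally 1 h before testing. Rectal temperature was read with an electronic thermometer. Results are given as degrees of hypothermia (Δt °C) versus an untreated group.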

Mus musculus [8] = experiment: Cataleptogenic action in mice on peroral administration; type: functional; settings: po
Procedure, shortened: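 Six mice per group were dosed orally 1 h before testing. Forepaws were placed on a horizontal steel bar to force an abnormal posture. Holding the posture over 30 s counted as catalepsy. ED50 was the dose giving catalepsy in 50% of animals, with 95% confidence limits.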

[9] = Toxicity on peroral administration to mice; type: organism-based; settings: mouse, in vivo, po
Procedure, shortened: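 Oral dosing to mice, eight per group; LD50 calculated by Litchfield-Wilcoxon method.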

Mus musculus [10] = experiment: Anti-morphine activity against the morphine-induced Straub''s tail reaction in mice expressed as % inhibition at 25 mg/kg peroral administration; type: functional; settings: route oral; procedure, shortened: as §1
Rattus norvegicus [11] = experiment: Evaluated for neuroleptic-like property using open-field test in rats(increase in ambulation at 3 to 20 mg/kg) on peroral administration; value may range from 8.4 to 17.0; type: functional; settings: dose mg/kg 3-20, route oral
[12] = Ratio of the muscle relaxant action to antifighting effect; type: functional
Procedure, shortened: (§3)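 Muscle relaxation was measured by traction test in mice (eight per group), 1 h after oral dosing. Forepaws were placed on a horizontal wire bar 30 cm high. Failure to bring the hind feet onto the wire within 5 s counted as relaxation. This action was set in ratio with the antifighting effect.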

Mus musculus [13] = experiment: Evaluated for hypothermic activity in mice at 30 mg/kgo n peroral administration; type: functional; settings: dose 30 mg/kg; route oral; procedure, shortened: as §2
Rattus norvegicus [14] = experiment: Evaluated for neuroleptic-like property using open-field test in rats(increase in ambulation at 3 to 20 mg/kg on peroral administration; value may range from 7.3 to 13.9; type: functional; settings: dose mg/kg 3-20, route oral
[15] = Ratio of muscle relaxant action to antifighting effect; type: functional; procedure, shortened: as §3

| Structure (SMILES) | inhibition in vivo at 25 mg/kg (Mus musculus [1]) | inhibition in vivo at 25 mg/kg (Mus musculus [2]) | other results |
| --- | --- | --- | --- |
| CCC1CCc2ccc(OCCCN3CCN(c4ccc(F)cc4)CC3)cc21 (stereo not given) | 67% | 44% |  |
| Fc1ccc(N2CCN(CCOc3ccc4c(c3)CCC4)CC2)cc1 | 40% | 0% |  |
| Cl.Cl.Cl.Clc1cc2c(cc1OCCCN1CCN(c3ccccc3)CC1)CCC2 | 58% | 82% | ED50 (Mus musculus [3]): 22 mg/kg; ED50 (Mus musculus [4]): 21 mg/kg |
| Fc1ccc(N2CCN(CCCOc3cc4c(cc3F)CCC4)CC2)cc1 | 100% | 97% |  |
| Clc1cccc(N2CCN(CCCCOc3ccc4c(c3)CCC4)CC2)c1 | 37% | 0% |  |
| COc1cc2c(cc1OCCCN1CCN(c3cccc(Cl)c3)CC1)CCC2.Cl.Cl.Cl | 67% | 98% | ED50 (Mus musculus [3]): 11.3 mg/kg; ED50 (Mus musculus [4]): 15.9 mg/kg |
| Cl.Cl.O=[N+]([O-])c1ccccc1N1CCN(CCCCOc2ccc3c(c2)CCC3)CC1 | 42% | 54% | ED50 (Mus musculus [3]): 23 mg/kg; ED50 (Mus musculus [4]): 25.8 mg/kg |
| Fc1ccc(N2CCN(CCCOc3ccc4c(c3)C(c3ccccc3)CC4)CC2)cc1 (stereo not given) | 17% | 32% |  |
| Clc1cc(Cl)cc(N2CCN(CCCCOc3ccc4c(c3)CCC4)CC2)c1 | 0% | 0% |  |
| COc1ccccc1N1CCN(CCCCOc2ccc3c(c2)CCC3)CC1 | 33% | 42% |  |
| Fc1ccc(N2CCN(CCCCCOc3ccc4c(c3)CCC4)CC2)cc1 | 58% | 71% |  |
| Oc1cc2c(cc1OCCCN1CCN(c3ccc(F)cc3)CC1)CCC2 | 25% | 0% |  |
| Cl.Cl.Cl.Clc1ccccc1N1CCN(CCCCOc2ccc3c(c2)CCC3)CC1 | 85% | 42% | ED50 (Mus musculus [3]): 30 mg/kg; ED50 (Mus musculus [4]): 14.5 mg/kg |
| Cl.Cl.Fc1ccc(N2CCN(CCCCOc3cc4c(cc3F)CCC4)CC2)cc1 | 83% | 90% | ED50 (Mus musculus [3]): 10.2 mg/kg; ED50 (Mus musculus [4]): 14.4 mg/kg |
| CN1C(=O)CN=C(c2ccccc2)c2cc(Cl)ccc21 [DIAZEPAM] |  |  | ED50 (Rattus norvegicus [5]): > 30 mg/kg; ED50 (Mus musculus [3]): 1.2 mg/kg; ED50 (Mus musculus [4]): 1.6 mg/kg; ED50 (Mus musculus [6]): 4.8 mg/kg; Delta t (Mus musculus [7]): -0.1; ED50 (Mus musculus [8]): > 30 mg/kg |
| Fc1ccc(N2CCN(CCCOc3cccc4c3CCC4)CC2)cc1 | 5% | 25% |  |
| O=[N+]([O-])c1ccc(N2CCN(CCCOc3ccc4c(c3)CCC4)CC2)cc1 | 0% | 26% |  |
| CNC1=Nc2ccc(Cl)cc2C(c2ccccc2)=[N+]([O-])C1 [CHLORDIAZEPOXIDE] |  |  | ED50 (Rattus norvegicus [5]): > 30 mg/kg; ED50 (Mus musculus [6]): 8 mg/kg; Delta t (Mus musculus [7]): 0.2; LD50 [9]: 700 mg/kg; ED50 (Mus musculus [8]): > 30 mg/kg |
| Fc1ccc(N2CCN(CCCCOc3ccc4c(c3)CCC4)CC2)cc1 | 70% | 100% |  |
| COc1ccc(N2CCN(CCCCOc3ccc4c(c3)CCC4)CC2)cc1 | 17% | 14% |  |
| O=[N+]([O-])c1cc2c(cc1OCCCN1CCN(c3ccccc3)CC1)CCC2 | 67% | 24% |  |
| Clc1ccc(N2CCN(CCCOc3ccc4c(c3)CCC4)CC2)cc1 | 43% | 58% |  |
| COc1ccc(N2CCN(CCCOc3ccc4c(c3)CCC4)CC2)cc1 | 60% | 37% |  |
| Fc1cccc(N2CCN(CCCCOc3ccc4c(c3)CCC4)CC2)c1 | 15% | 17% |  |
| FC(F)(F)c1cccc(N2CCN(CCCCCOc3ccc4c(c3)CCC4)CC2)c1 | 33% | 66% |  |
| CC(=O)c1ccc(N2CCN(CCCOc3ccc4c(c3)CCC4)CC2)cc1 | 13% | 0% |  |
| Clc1ccccc1N1CCN(CCCOc2ccc3c(c2)CCC3)CC1 | 40% | 42% |  |

| Structure (SMILES) | inhibition in vivo at 25 mg/kg (Mus musculus [1]) | inhibition in vivo at 25 mg/kg (Mus musculus [2]) | other results |
| --- | --- | --- | --- |
| Cl.Cl.c1ccc(N2CCN(CCCOc3ccc4c(c3)CCC4)CC2)cc1 | 85% |  | ED50 (Rattus norvegicus [5]): > 100 mg/kg; inhibition in vivo at 25 mg/kg (Mus musculus [10]): 89%; ED50 (Rattus norvegicus [11]): 11.7 mg/kg; Delta t (Mus musculus [7]): -2.3 °C; LD50 [9]: > 1500 mg/kg; ED50 (Mus musculus [8]): > 100 mg/kg; Ratio [12]: 2.18 |
| Clc1ccc(N2CCN(CCCOc3cc4c(cc3Cl)CCC4)CC2)cc1 | 33% | 36% |  |
| Clc1cccc(N2CCN(CCCOc3ccc4c(c3)CCC4)CC2)c1 | 83% | 83% |  |
| c1ccc(N2CCN(CCCOc3cccc4c3CCC4)CC2)cc1 | 0% | 33% |  |
| Cl.Cl.FC(F)(F)c1cccc(N2CCN(CCCCOc3ccc4c(c3)CCC4)CC2)c1 | 8% | 100% | ED50 (Mus musculus [3]): 12.5 mg/kg |
| Fc1cc2c(cc1OCCCN1CCN(c3cccc(Cl)c3)CC1)CCC2 | 92% | 92% |  |
| COc1ccccc1N1CCN(CCCOc2ccc3c(c2)CCC3)CC1 | 0% | 19% |  |
| c1ccc(N2CCN(CCOc3ccc4c(c3)CCC4)CC2)cc1 | 0% | 17% |  |
| Oc1cc2c(cc1OCCCN1CCN(c3ccccc3)CC1)CCC2 | 17% | 0% |  |
| O=[N+]([O-])c1cc2c(cc1OCCCN1CCN(c3ccc(F)cc3)CC1)CCC2 | 58% | 28% |  |
| O=[N+]([O-])c1ccccc1N1CCN(CCCOc2ccc3c(c2)CCC3)CC1 | 8% | 43% |  |
| COc1cc2c(cc1OCCCN1CCN(c3ccc(F)cc3)CC1)CCC2 | 100% | 100% |  |
| Clc1ccc(N2CCN(CCCCOc3ccc4c(c3)CCC4)CC2)cc1 | 31% | 33% |  |
| Oc1cc2c(cc1OCCCN1CCN(c3cccc(Cl)c3)CC1)CCC2 | 0% | 29% |  |
| Fc1cc2c(cc1OCCCN1CCN(c3cccc(C(F)(F)F)c3)CC1)CCC2 | 0% | 20% |  |
| Cl.Cl.Fc1cc2c(cc1OCCCN1CCN(c3ccccc3)CC1)CCC2 | 100% | 89% | ED50 (Rattus norvegicus [5]): > 100 mg/kg; Delta t (Mus musculus [13]): -2.9 °C; ED50 (Rattus norvegicus [14]): 9.3 mg/kg; LD50 [9]: > 2000 mg/kg; ED50 (Mus musculus [8]): > 100 mg/kg; Ratio [15]: 5 |
| Fc1cc2c(cc1OCCCCN1CCN(c3ccccc3)CC1)CCC2 | 33% | 79% |  |
| Cc1cc2c(cc1OCCCN1CCN(c3ccc(F)cc3)CC1)CCC2 | 50% | 31% |  |
| c1ccc(C2CCc3ccc(OCCCN4CCN(c5ccccc5)CC4)cc32)cc1 (stereo not given) | 0% | 34% |  |
| Clc1cc(Cl)cc(N2CCN(CCCOc3ccc4c(c3)CCC4)CC2)c1 | 0% | 0% |  |
| COc1cc2c(cc1OCCCN1CCN(c3ccccc3)CC1)CCC2 | 50% | 65% |  |
| Fc1cccc(N2CCN(CCCOc3ccc4c(c3)CCC4)CC2)c1 | 19% | 42% |  |
| Cl.Cl.Cl.Fc1ccc(N2CCN(CCCOc3cc4c(cc3Cl)CCC4)CC2)cc1 | 83% | 100% | ED50 (Mus musculus [3]): 11.5 mg/kg; ED50 (Mus musculus [4]): 14.3 mg/kg |
| O=[N+]([O-])c1ccc(N2CCN(CCCCOc3ccc4c(c3)CCC4)CC2)cc1 | 0% | 22% |  |
| c1ccc(N2CCN(CCCCOc3ccc4c(c3)CCC4)CC2)cc1 | 75% | 50% |  |
| FC(F)(F)c1cccc(N2CCN(CCCOc3ccc4c(c3)CCC4)CC2)c1 | 0% | 73% |  |
| c1ccc(N2CCN(CCCCCOc3ccc4c(c3)CCC4)CC2)cc1 | 27% | 25% |  |
